SIRT5 inh – inhibitors of human sirtuin-5 desuccinylase | 330,000 tested, 1.1% active | inhibition, % at 15 µM | Purified SirT5, succinyl-peptide AMC, trypsin-coupled fluorescence; in the data active means inhibition above about 15%
Target sequence (Q9NXA8 whole entry, looked up): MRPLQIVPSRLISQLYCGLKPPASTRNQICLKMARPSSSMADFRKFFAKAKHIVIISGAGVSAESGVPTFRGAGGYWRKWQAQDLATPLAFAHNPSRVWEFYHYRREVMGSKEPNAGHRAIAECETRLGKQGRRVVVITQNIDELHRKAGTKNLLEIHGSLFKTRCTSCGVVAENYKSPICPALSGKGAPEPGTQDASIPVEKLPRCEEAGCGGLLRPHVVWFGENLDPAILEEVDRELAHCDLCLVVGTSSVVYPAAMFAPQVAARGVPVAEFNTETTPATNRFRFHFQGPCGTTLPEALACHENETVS
FN deposit inh – fibronectin deposition inhibition; AID 743247; AH1F fibroblasts, Alexa488-fibronectin deposition fluorescence, overnight; inhibition, % at 12.6 µM; 350,000 tested, 0.086% active;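 active means mean inhibition across replicates of 30% or more, regardless of how many single replicates reach that level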;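 further: positive control wells lacked labelled fibronectin entirely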
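Measured by – fluorescence 485/525 nm · System – AH1F fibroblast monolayer, labelled fibronectin deposition · Amount – 10000 cells per well · Buffer or medium – serum-reduced DMEM (2% serum) · Doses – single dose, pinned · Also added – fluorescent fibronectin at 24 nM final · Schedule – 1 h cell attachment, overnight exposure to compound and label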
ARNT TACC3 PPI – disrupts binding between human ARNT and TACC3. Q9Y6A5. AlphaScreen His-ARNT PAS-B/GST-TACC3 binding, luminescence; TACC3 fragment carries E629A point mutation. inhibition, % at 9.99 µM. 390,000 tested, 0.66% active;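 active means mean inhibition of replicates at least 50% and at least half of replicates each reaching 50%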;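 further: 0% = complete ARNT plus TACC3 wells and 100% = ARNT alone without TACC3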
FGF22 binding – FGF22 (human) thermal shift binding. recombinant FGF22 thermal shift, SYPRO orange fluorescence; percent of sucrose octasulfate shift, DMSO zero. activity (Tm shift, normalised), % at 9.99 µM. Q9HCT0. 340,000 tested, 1.5% active;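 active means mean Tm shift, scaled 0 neutral to 100 positive control, at about 1.3% or above, every replicate too, limit read from the data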
Target sequence (Q9HCT0 whole entry, looked up): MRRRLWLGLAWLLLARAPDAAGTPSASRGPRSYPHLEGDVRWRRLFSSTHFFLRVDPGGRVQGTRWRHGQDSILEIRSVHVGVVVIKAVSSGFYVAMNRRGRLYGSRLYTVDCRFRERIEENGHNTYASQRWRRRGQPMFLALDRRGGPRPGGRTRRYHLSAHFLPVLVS
DENV2 CPE – DENV2-induced cell death inhibition; CPE inhibition, % at 9.99 µM; AID 651640; 350,000 tested, 1.7% active; DENV2-infected cells, cytopathic effect rescue, plate reader; in the data active means CPE inhibition above about 20%, passing the limit was not always enough; tested in BHK-21 cells;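 further: 0% = median of neutral control wells and 100% = median of positive control wells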
Xi reactivation – activators of X-chromosome reactivation in mouse fibroblasts; XiGFP mouse fibroblasts, % GFP-positive cells imaging, 3 d; cells co-treated with 5-aza-dC sensitizer; scaled so ellipticine positive control = 100%; activation, % at 7.58 µM; 360,000 tested, 0.055% active; AID 743238;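 active means mean normalized replicate activation at least 10% and every replicate at or above 10%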;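 further: 0% = median of on-plate neutral control wells and 100% = ellipticine 6 µM median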
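System: SV40-immortalized XiGFP fibroblast cells, line 68-5-11 / Incubation: 3-day compound exposure, then 15 min fixation at room temperature / Compound: single concentration per compound, delivered by pin transfer / Buffer or medium: DMEM plus 5-aza-dC sensitizer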
Starred values were filed as active, the others as inactive; u = inconclusive; x = not tested or not shown; + = active, no number; ! = repeats disagree. Only some compounds are listed: those with a hit (about 3.8% of all), similar ones and a draw of the others.

SMILES	SIRT5 inh	FN deposit inh	ARNT TACC3 PPI	FGF22 binding	DENV2 CPE	Xi reactivation
Cc1cccc(-c2nnc3n2N=C(c2ccccc2)CS3)c1	x	+	5	x	x	x
Cc1noc(C)c1NC(=O)N(C)C[C@@H]1Oc2c(NC(=O)Nc3ccc(F)cc3)cccc2C(=O)N([C@H](C)CO)C[C@@H]1C	-3	x	-6	0	-8	0
COC(=O)[C@@](C)(O)C1(C(=O)SC(C)(C)C)CC1	x	5	-9	0	130*	0
Cc1ccc(NC(=O)CN2C(=O)S/C(=C\c3ccc(OCC(=O)O)c(Br)c3)C2=O)cc1	17*	-1	12	0	-6	0
CCCC(O)C#Cc1cnc2c(c1)C(=O)N([C@H](C)CO)C[C@H](C)[C@H](CN(C)C(=O)NC1CCCCC1)O2 (some centres not stated)	1	x	3	0	-1	0
CCc1c(C)c2ccc(OC(C)C(=O)NC(Cc3c[nH]c4ccc(O)cc34)C(=O)O)c(C)c2oc1=O (configuration not stated)	-7	x	-4	0	1	x
COc1ccc(N=C2NC(=O)/C(=C/C=C/c3ccccc3)S2)cc1	0	-15	-5	0	0	0
C/C=C/c1ccc([C@H]2[C@@H](CO)N[C@@H]2CNC(=O)C2CCCC2)cc1	6	13	x	x	-7	0
COc1cccc(CN2[C@@H](CO)[C@@H](c3ccccc3)C23CN(Cc2ccccc2OC)C3)c1	x	-12	x	x	x	0
Cc1noc(C)c1NC(=O)N(C)C[C@@H]1Oc2c(NC(=O)c3ccc(-c4nccs4)cc3)cccc2C(=O)N([C@H](C)CO)C[C@H]1C	8	3	31*	0	3	0
C[C@@H]1CN([C@@H](C)CO)C(=O)c2cc(/C=C/c3ccccc3)cnc2O[C@H]1CN(C)Cc1ccncc1	-10	x	6	0	18	0
C/C=C/c1ccc2c(c1)O[C@H](CN(C)C(=O)c1ccccc1F)[C@H](C)CN([C@@H](C)CO)S2(=O)=O	-3	-8	-9	-1	u	-1
COc1ccc(NC(=O)[C@@H]2CC=C[C@@H]3CCN(Cc4ccccc4)C(=O)[C@@H]32)cc1	x	-1	x	0	25*	0
CC(C)NC(=O)N(C)C[C@H]1Oc2ccc(NS(C)(=O)=O)cc2CC(=O)N(C)C[C@@H]1C	x	10	x	x	x	0
COCC(=O)N(C)C[C@H]1Oc2cc(C#C[C@@H](C)O)ccc2S(=O)(=O)N([C@@H](C)CO)C[C@H]1C	8	18	-4	0	-1	-1
CNC[C@@H]1Oc2c(NS(=O)(=O)c3cccs3)cccc2C(=O)N([C@@H](C)CO)C[C@@H]1C	-2	-7	-1	0	0	0
Nc1cccnc1Oc1ccc(F)cc1	-2	-4	0	0	0	0
COc1ccc(S(=O)(=O)Nc2ccc3c(c2)C(=O)N([C@H](C)CO)C[C@@H](C)[C@@H](CN(C)S(C)(=O)=O)OCCCC[C@@H](C)O3)cc1	-1	x	-8	0	49*	0
O=C1C(=C2CCc3ccccc32)Cc2ccccc21	-2	2	x	0	-4	0
Cc1cccc(Cc2c(C)[nH]c(=O)c(C#N)c2C)c1	-2	4	-3	43*	1	0
COc1ccc(NC(=O)Nc2ccc3c(c2)C(=O)N([C@H](C)CO)C[C@@H](C)[C@@H](CN(C)Cc2ccncc2)OCCCC[C@@H](C)O3)cc1	1	x	-4	0	6	0
COc1ccc2c3c([nH]c2c1)[C@@H](CO)N(C(=O)NC1CCCC1)CC31CCN(C(=O)Nc2cccc(F)c2)CC1	6	x	x	0	-12	0
O=C(Cc1ccncc1)Nc1ccc2c(c1)[C@H]1C[C@@H](CC(=O)N3CCCCC3)O[C@@H](CO)[C@H]1O2	0	-1	-1	x	2	0
Oc1c(CN2CCCCC2)cc(COCc2ccccc2)c2cccnc12	x	2	62*	x	x	x
CCOC(=O)CNC(=O)CSc1nnc(NC(=O)c2ccccc2Cl)s1	-1	-2	-20	43*	-5	0
SMILES	SIRT5 inh	FN deposit inh	ARNT TACC3 PPI	FGF22 binding	DENV2 CPE	Xi reactivation
C[C@@H]1CN([C@@H](C)CO)C(=O)c2cc(C3=CCCC3)cnc2O[C@H]1CN(C)C(=O)Nc1cccc(F)c1	x	4	x	x	x	0
COC(=O)[C@@]12C[C@@H](CC(=O)NCc3ccccc3)C(=O)N(Cc3ccccc3)C1=CCC(C)(C)C2	36*	-2	x	0	-16	0
C[C@H](CO)N1C[C@H](C)[C@@H](CN(C)Cc2ccc(C(=O)O)cc2)Oc2c(NC(=O)Nc3ccccc3)cccc2C1=O	2	x	-4	0	30*	-1
CN1CCN(C(=O)C[C@H]2CC[C@@H]3[C@H](COC[C@@H](O)CN3C(=O)C3CCCC3)O2)CC1	0	-4	8	0	-9	0
CC(C)NC(=O)N[C@H]1C[C@@H]2O[C@@H](CO)CC[C@@H]2O[C@@H]1CCc1ccc(-c2ccccc2F)cc1	-2	x	x	0	1	x
Cn1cnc(S(=O)(=O)N[C@@H]2C=C[C@@H](CC(=O)N3CCN(c4ccccc4)CC3)O[C@H]2CO)c1	7	3	-11	1	13	1
COc1ccc(C(C)=O)cc1CSc1nnc(Nc2ccccc2)s1	x	4	1	x	x	0
CCOC(=O)C1=C(C)N(CCCCCC(=O)O)C(=O)NC1c1ccccc1OC(=O)c1cccs1 (configuration not stated)	-1	9	x	0	47*	0
CCCC#Cc1ccc2c(c1)O[C@@H](CN(C)C(=O)COC)[C@H](C)CN([C@H](C)CO)S2(=O)=O	0	0	-2	0	u	0
O=c1cc[nH]c2c1ccc1c(=O)cc[nH]c12	0	6	74*	0	-7	0
Nc1ccc(-c2nc3ccc(N)cc3[nH]2)cc1	-15	-11	-2	0	-6	0
Cc1ccc(S(=O)(=O)OCC(=O)Nc2ccc(C(=O)O)c(O)c2)cc1	53*	4	-4	1	4	0
Cc1ccc(C(=O)c2cc3c(cc2N)OCCO3)cc1	-3	2	9	0	15	0
CCC(=O)Nc1cccc(NC(=O)c2cc3ccccc3o2)c1	x	x	-3	x	x	x
O=C(C[C@H]1CC[C@@H]2NC[C@H](O)COC[C@H]2O1)NCCc1ccccc1	0	-5	-7	-1	25*	0

From PubChem BioAssay
